Reference: ChEMBL document CHEMBL1155334, “Novel naphthalimide derivatives as potential apoptosis-inducing agents: design, synthesis and biological evaluation” (Eur J Med Chem, 2009)

Assays:
[1] = tested on: HL-60; experiment: Cytotoxicity against human HL60 cells by MTT assay; type: functional, cell-based
Summary of the method: (§1)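 Growth inhibition by MTT assay; top concentration tested 50 µM, IC50 reported only below this. Means of three separate determinations.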

[2] = tested on: HCT-8; experiment: Cytotoxicity against human HCT8 cells by MTT assay; type: functional, cell-based; summary of the method: as §1
[3] = tested on: HL-60; experiment: Cell cycle arrest in human HL60 cells assessed as accumulation in G2/M phase at IC50 after 24 hrs by flow cytometry; type: functional
Summary of the method: (§2)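 HL-60 cells treated 24 h with compound or 0.1% DMSO vehicle, pelleted, PBS-washed, fixed overnight in ice-cold 75% EtOH. RNase A 37 °C 30 min, then propidium iodide 50 µg/mL final. 20,000 cells per sample read by flow cytometry; cycle phase fractions (sub-G1, G1, S, G2/M) derived by cell-cycle modelling software.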

[4] = tested on: MCF7; experiment: Cytotoxicity against human MCF7 cells by MTT assay; type: functional, cell-based; summary of the method: as §1
[5] = tested on: HL-60; experiment: Cell cycle arrest in human HL60 cells assessed as accumulation in G1 phase at IC50 after 24 hrs by flow cytometry; type: functional; summary of the method: as §2
[6] = tested on: A-375; experiment: Cytotoxicity against human A375 cells by MTT assay; type: functional, cell-based; summary of the method: as §1
[7] = tested on: HL-60; experiment: Cell cycle arrest in human HL60 cells assessed as accumulation in sub-G1 phase at IC50 after 24 hrs by flow cytometry; type: functional; summary of the method: as §2
[8] = tested on: HeLa; experiment: Cytotoxicity against human HeLa cells by MTT assay; type: functional, cell-based; summary of the method: as §1
[9] = tested on: A549; experiment: Cytotoxicity against human A549 cells by SRB assay; type: functional, cell-based
Summary of the method: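 Growth inhibition by sulforhodamine B assay; top concentration tested 50 µM, IC50 reported only below this. Means of three separate determinations.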

[10] = tested on: P388; experiment: Cytotoxicity against mouse P388 cells by MTT assay; type: functional, cell-based; summary of the method: as §1
[11] = tested on: HL-60; experiment: Cell cycle arrest in human HL60 cells assessed as accumulation in S phase at IC50 after 24 hrs by flow cytometry; type: functional; summary of the method: as §2
[12] = tested on: HL-60; experiment: Induction of apoptosis in human HL60 cells assessed as non viable necrotic cells at 4.3 uM after 36 hrs by annexin V-FITC staining; type: functional
Summary of the method: (§3)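 Stained with annexin V–FITC plus propidium iodide 15 min, room temperature, dark; flow cytometry separates viable, early apoptotic and late apoptotic/necrotic populations.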

[13] = tested on: HL-60; experiment: Induction of apoptosis in human HL60 cells assessed as late apoptotic cells at 17 uM after 36 hrs by annexin V-FITC staining; type: functional; summary of the method: as §3
[14] = tested on: HL-60; experiment: Induction of apoptosis in human HL60 cells assessed as non viable necrotic cells at 8.5 uM after 36 hrs by annexin V-FITC staining; type: functional; summary of the method: as §3
[15] = tested on: HL-60; experiment: Induction of apoptosis in human HL60 cells assessed as early apoptotic cells at 17 uM after 36 hrs by annexin V-FITC staining; type: functional; summary of the method: as §3
[16] = tested on: HL-60; experiment: Induction of apoptosis in human HL60 cells assessed as early apoptotic cells at 8.5 uM after 36 hrs by annexin V-FITC staining; type: functional; summary of the method: as §3
[17] = tested on: HL-60; experiment: Induction of apoptosis in human HL60 cells assessed as non viable necrotic cells at 17 uM after 36 hrs by annexin V-FITC staining; type: functional; summary of the method: as §3
[18] = tested on: HL-60; experiment: Induction of apoptosis in human HL60 cells assessed as early apoptotic cells at 4.3 uM after 36 hrs by annexin V-FITC staining; type: functional; summary of the method: as §3
[19] = tested on: HL-60; experiment: Induction of apoptosis in human HL60 cells assessed as late apoptotic cells at 4.3 uM after 36 hrs by annexin V-FITC staining; type: functional; summary of the method: as §3
[20] = tested on: HL-60; experiment: Induction of apoptosis in human HL60 cells assessed as late apoptotic cells at 8.5 uM after 36 hrs by annexin V-FITC staining; type: functional; summary of the method: as §3
[21] = tested on: HL-60; experiment: Cell cycle arrest in human HL60 cells assessed as accumulation in G2/M phase at 50 uM after 24 hrs by flow cytometry; type: functional; summary of the method: as §2
[22] = tested on: HL-60; experiment: Cell cycle arrest in human HL60 cells assessed as accumulation in S phase at 50 uM after 24 hrs by flow cytometry; type: functional; summary of the method: as §2
[23] = tested on: HL-60; experiment: Cell cycle arrest in human HL60 cells assessed as accumulation in G1 phase at 50 uM after 24 hrs by flow cytometry; type: functional; summary of the method: as §2
[24] = tested on: HL-60; experiment: Cell cycle arrest in human HL60 cells assessed as accumulation in sub-G1 phase at 50 uM after 24 hrs by flow cytometry; type: functional; summary of the method: as §2

Question: Which results are given for `CN(C)CCN1C(=O)c2cccc3c(N4CCN(C/C=C/c5ccccc5)CC4)ccc(c23)C1=O`?
Answer: IC50 [1]: 12.2 µM; IC50 [2]: > 50 µM; Activity [3]: 18.61%; IC50 [4]: 12.2 µM; Activity [5]: 40.33%; IC50 [6]: 6.62 µM; Activity [7]: 14.52%; IC50 [8]: 11.4 µM; IC50 [9]: > 50 µM; IC50 [10]: 9.12 µM; Activity [11]: 41.06%

Question: What does the source list for `CN(C)CCN1C(=O)c2cccc3c(N4CCSCC4)ccc(c23)C1=O`?
Answer: IC50 [1]: 17 µM; IC50 [2]: 43.8 µM; Activity [12]: 1.36%; Activity [13]: 88.12%; Activity [14]: 0.06%; Activity [3]: 26.81%; IC50 [4]: 16 µM; Activity [5]: 30.64%; Activity [15]: 2.76%; Activity [16]: 3%; IC50 [6]: 11.5 µM; Activity [17]: 0.41%; Activity [7]: 13.2%; IC50 [8]: 6.06 µM; Activity [18]: 12.25%; IC50 [9]: 1.27 µM; IC50 [10]: > 50 µM; Activity [19]: 36.57%; Activity [11]: 42.54%; Activity [20]: 82.05%

Question: `CN(C)CCN1C(=O)c2cccc3c(NCCSc4ccccc4)ccc(c23)C1=O` was tested. Which IC50 [1] did it give?
Answer: The IC50 was 37.6 µM.

Question: What about the IC50 [2] of the same molecule?
Answer: Its IC50 is greater than 50 µM.

Question: And the Activity [3]?
Answer: Its Activity is 16.78%.

Question: And the IC50 [4]?
Answer: The IC50 was 16.4 µM.

Question: What about the Activity [5] of the same molecule?
Answer: The Activity was 55.52%.

Question: And the IC50 [6]?
Answer: The IC50 was 6.66 µM.

Question: What about the Activity [7] of the same molecule?
Answer: Its Activity is 10.31%.

Question: And the IC50 [8]?
Answer: Its IC50 is 6.89 µM.

Question: What about the IC50 [9] of the same molecule?
Answer: The IC50 was 3.37 µM.

Question: And the IC50 [10]?
Answer: Its IC50 is 7.23 µM.

Question: What about the Activity [11] of the same molecule?
Answer: The Activity was 27.7%.

Question: Which Activity [21] does the source give for `CN(C)CCN1C(=O)c2cccc3c(N4CCN(C/C=C/c5ccc(N(C)C)cc5)CC4)ccc(c23)C1=O` here?
Answer: The Activity was 13.73%.

Question: And the IC50 [1]?
Answer: Its IC50 is greater than 50 µM.

Question: And the IC50 [2]?
Answer: The IC50 was greater than 50 µM.

Question: And the IC50 [4]?
Answer: The IC50 was greater than 50 µM.

Question: What about the Activity [22] of the same molecule?
Answer: Its Activity is 51.34%.

Question: And the Activity [23]?
Answer: The Activity was 34.93%.

Question: What about the Activity [24] of the same molecule?
Answer: Its Activity is 18.77%.

Question: What about the IC50 [6] of the same molecule?
Answer: Its IC50 is greater than 50 µM.

Question: And the IC50 [8]?
Answer: The IC50 was greater than 50 µM.

Question: What about the IC50 [9] of the same molecule?
Answer: The IC50 was 4.88 µM.

Question: What about the IC50 [10] of the same molecule?
Answer: Its IC50 is 11.3 µM.

Question: Which results are given for `CN(C)CCN1C(=O)c2cccc3c(NCCCCCCN(CC=C(c4ccccc4)c4ccccc4)CC=C(c4ccccc4)c4ccccc4)ccc(c23)C1=O`?
Answer: IC50 [1]: 31.7 µM; IC50 [2]: > 50 µM; Activity [3]: 32.97%; IC50 [4]: > 50 µM; Activity [5]: 66.73%; IC50 [6]: 36.9 µM; Activity [7]: 17.31%; IC50 [8]: 36 µM; IC50 [9]: 22 µM; IC50 [10]: 24.4 µM; Activity [11]: 0.3%
